Source: PubChem (The Scripps Research Institute Molecular Screening Center)
MBD2 DNA inh – inhibitors of MBD2 binding to methylated DNA, primary screen, biochemical, TR-FRET, DNA-binding domain, human; MBD2 binding to methylated oligonucleotide; inhibition, % at 4.4 µM; actives 0.31% (n = 370,000); AID 686964, 2013; in the data active = inhibition above about 13%
UHRF1 binding – UHRF1 methylated DNA binding inhibitors, primary screen, counter-screen for MBD2 inhibitor project, biochemical, TR-FRET, human UHRF1, single concentration | E3 ubiquitin-protein ligase UHRF1 (Homo sapiens), Q96T88 | actives 0.75% (n = 370,000) | UHRF1 binding to methylated oligo | inhibition, % at 4.4 µM;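 also: UHRF1 SRA domain binding a hemimethylated CpG hairpin DNA probe; 0% = median of test compound wells and 100% = reference inhibitor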
Target sequence (Q96T88 whole entry, looked up, the tested form may be a part): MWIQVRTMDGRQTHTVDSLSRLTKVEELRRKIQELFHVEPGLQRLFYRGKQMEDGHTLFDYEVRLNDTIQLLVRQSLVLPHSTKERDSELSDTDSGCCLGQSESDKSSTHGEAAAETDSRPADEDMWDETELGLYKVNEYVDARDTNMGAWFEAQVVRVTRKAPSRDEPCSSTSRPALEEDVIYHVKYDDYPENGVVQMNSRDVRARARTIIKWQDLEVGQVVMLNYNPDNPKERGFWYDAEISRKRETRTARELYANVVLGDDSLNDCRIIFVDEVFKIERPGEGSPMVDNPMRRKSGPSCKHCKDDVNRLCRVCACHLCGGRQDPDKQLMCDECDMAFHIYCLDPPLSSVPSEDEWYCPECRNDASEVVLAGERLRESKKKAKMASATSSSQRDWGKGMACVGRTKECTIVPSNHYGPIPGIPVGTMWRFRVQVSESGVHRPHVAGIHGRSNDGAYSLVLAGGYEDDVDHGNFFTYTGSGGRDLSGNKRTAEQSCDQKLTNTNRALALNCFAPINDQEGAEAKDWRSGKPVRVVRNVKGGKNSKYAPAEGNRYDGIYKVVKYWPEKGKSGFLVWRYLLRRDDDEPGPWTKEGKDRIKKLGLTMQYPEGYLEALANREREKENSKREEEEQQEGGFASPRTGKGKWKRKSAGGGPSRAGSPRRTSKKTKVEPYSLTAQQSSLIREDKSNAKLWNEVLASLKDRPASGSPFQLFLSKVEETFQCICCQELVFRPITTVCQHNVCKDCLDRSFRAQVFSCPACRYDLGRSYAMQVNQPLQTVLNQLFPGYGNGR
LEDGF integ inh – blockers of LEDGF/p75-dependent integrase strand transfer – biochemical, TR-FRET, high throughput, primary screen. TR-FRET IN-LEDGF/p75 DNA integration, Eu/Cy5. actives 0.64% (n = 370,000). AID 743269, 2014. inhibition, % at 3.7 µM. HIV-1 integrase (with human LEDGF/p75);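 active = inhibition above the screen-wide mean plus 3 SD, cut at about 13% in these data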;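 also: signal is the Cy5 over europium emission ratio at 671 and 618 nm; 0% = plate median of compound wells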
TDP2 inh – human TDP2 enzyme inhibitors, primary screen, biochemical, epi absorbance, recombinant enzyme. Tyrosyl-DNA phosphodiesterase 2 (Homo sapiens), O95551. T5PNP hydrolysis, p-nitrophenol absorbance 415 nm. inhibition, % at 12.8 µM. actives 0.34% (n = 370,000). AID 720702, 2013;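 active = inhibition above the mean of all tested compounds plus 3 SD, set per campaign, cut at about 25% in these data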;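 also: 0% = DMSO with enzyme and 100% = buffer with substrate but no TDP2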
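Assay system: Recombinant human TDP2 | Quantity: 120 nM TDP2 per well | Incubation: 2 h at 37 °C | Signal: Epi absorbance | Evaluation: Percent inhibition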
UHRF1 ctr MBD2 – UHRF1 methylated DNA binding inhibitors, counter-screen for MBD2 inhibitor project, biochemical, TR-FRET, human UHRF1; shares compounds with MBD2 DNA inh; UHRF1 binding to methylated oligonucleotide; inhibition, % at 4.4 µM; actives 25% (n = 1,000);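 also: UHRF1 SRA domain binding a labeled hemimethylated CpG hairpin DNA; 0% = vehicle only and 100% = reference inhibitor with vehicle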
MBD2 DBD conf – inhibitors of MBD2 binding to methylated DNA, confirmation, biochemical, TR-FRET, DNA-binding domain, human; shares compounds with MBD2 DNA inh; TR-FRET MBD2-DBD binding to methylated oligonucleotide; inhibition, % at 4.4 µM; actives 26% (n = 1,000); AID 720531, 2013; in the data active = inhibition above about 14%
Active calls of the source: *; nt = not tested or not shown. Sampled rows, rich in hits. Any-hit rate of the full collection: about 1.6%. Rule as the data show it, unless noted: active = inhibition above about 21%; inactive = the rest.

SMILES | MBD2 DNA inh | UHRF1 binding | LEDGF integ inh | TDP2 inh | UHRF1 ctr MBD2 | MBD2 DBD conf
COc1ccc(CCN2CC(=O)N3CCc4ccc(N5CCOCC5)cc4C3CC2=O)cc1OC (stereo not drawn) | -0.6 | 3.6 | -2.7 | 1.5 | nt | nt
COCCn1c(C)cc(C(=O)COC(=O)c2cc3c(s2)CCC3)c1C | 15.6* | 20.5 | 5.7 | -3.5 | 22.7* | 19.3*
CCn1c(SCC(=O)N/N=C/c2cccc(Oc3ccccc3)c2)nnc1-c1ccccc1 | -3.4 | -2.0 | 0.4 | 0.2 | nt | nt
CC(=O)C1C(c2ccccc2)c2c(n[nH]c2C)CC1(C)O (stereo not drawn) | 5.8 | 9.4 | 3.0 | -20.6 | nt | nt
CCOC(=O)c1c(NC(=O)C2CCCO2)sc(C(N)=O)c1C (stereo not drawn) | -4.0 | -1.6 | 0.5 | -4.8 | nt | nt
O=C(Nc1ccc2c(c1)OCO2)c1cccs1 | 40.0* | -2.3 | -3.7 | 9.1 | 2.3 | 5.1
Cc1cc(C)cc(CC(=O)N2CCC2(C)C(=O)NS(=O)(=O)c2ccccc2)c1 (stereo not drawn) | 5.6 | 0.7 | -3.3 | 9.7 | nt | nt
COc1ccc(Cn2cc(CN3[C@@H](C)COc4cc(Br)ccc4S3(=O)=O)nn2)cc1 | 2.0 | 1.7 | -3.8 | -9.6 | nt | nt
FC(F)Sc1nc2ccccc2[nH]1 | 40.2* | -0.2 | -3.4 | 8.5 | 9.0 | 5.9
COc1ccc(C(=O)OCC(=O)c2ccc[nH]2)cc1 | 67.3* | 12.6 | 7.5 | -13.8 | 9.4 | 2.4
O=C1CCC[C@H]2Cc3nc4ccccc4cc3C[C@]23CCCN13 | -2.1 | 0.4 | -1.0 | 5.0 | nt | nt
C/C(=C/c1[nH]c(N)[n+](CC2CC2)c1Cc1ccccc1)Cn1[nH]c(=O)n(-c2ccccc2)c1=O | 1.1 | -2.8 | 0.2 | 1.3 | nt | nt
CCCCn1nnnc1C(CCc1ccccc1)N1CCN(C/C=C/c2ccccc2)CC1 (stereo not drawn) | 14.6* | 19.3 | -9.6 | -13.1 | 12.4 | 3.7
CCOC(=O)[C@H]1[C@H]2COc3ccccc3[C@@H]2N2C(=O)c3ccc(C)cc3NC(=O)[C@@]12C | -2.5 | -2.1 | -1.6 | -4.4 | nt | nt
S=C(NCCc1ccccc1)N1CCOCC1 | 0.2 | -2.6 | 1.1 | -0.4 | nt | nt
OC[C@@H](O)C(O)[C@@H](O)CO (stereo partly drawn) | 22.3* | 12.9 | -0.3 | 7.2 | 6.0 | 3.2
COC(=O)[C@H](C(C)C)N(Cc1cn(CC2CCCCC2)nn1)S(=O)(=O)c1ccc(F)cc1Br | 17.4* | 19.0 | 4.5 | -9.1 | 6.8 | 6.9
CCN1Cc2nnn(Cc3ccccc3)c2-c2ccccc2S1(=O)=O | -2.8 | -1.9 | -1.4 | -2.6 | nt | nt
Cc1ccc(NC(=O)CCOc2ccccc2)cc1 | 59.1* | 0.1 | -1.5 | 14.6 | 3.9 | 3.4
Cc1ccc(C)c(NC(=O)CN(C)C(=O)c2cccc(-n3cccc3)c2)c1 | 21.5* | 36.3* | 1.1 | 6.8 | 43.0* | 32.7*
CC(C)NC(=O)Cn1c(SCC(=O)c2ccc(F)cc2)nc2ccccc21 | 14.0* | 21.8* | 8.7 | 23.4 | 5.6 | 3.3
COC(=O)[C@H](CC(C)C)N(Cc1cn(CC2CCCCC2)nn1)S(=O)(=O)c1ccc(F)cc1Br | 18.8* | 20.9* | 3.1 | -1.2 | 6.8 | 12.2
CC(=O)CC[C@H]1CC[C@]2(CCCN(C(=O)c3ccno3)C2)O1 | -0.8 | 2.4 | 2.5 | 9.3 | nt | nt
Cc1ccc(-n2c(Cc3cccs3)nnc2SCc2ccc(Br)cc2)cc1 | -3.2 | -0.1 | -2.0 | -2.2 | nt | nt
Cc1cccc(Nc2ncnc3onc(-c4ccc(F)cc4)c23)c1C | -5.4 | -1.0 | -0.4 | -7.0 | nt | nt
SMILES | MBD2 DNA inh | UHRF1 binding | LEDGF integ inh | TDP2 inh | UHRF1 ctr MBD2 | MBD2 DBD conf
Cc1ccc(Cc2c(-c3ccccc3)nc3cc(C)ccn23)cc1 | 16.7* | 26.9* | -3.8 | -16.6 | 13.3 | 5.5
O=[N+]([O-])c1ccc(NN=Cc2cc(Br)ccc2O)nc1 | 18.4* | -2.7 | -0.4 | 1.4 | 3.9 | 0.6
COC(=O)C[C@@H]1CC[C@@H]2[C@H](COc3ccc(NC(=O)c4ccc5c(c4)OCO5)cc3C(=O)N2C)O1 | -2.4 | 0.3 | -1.4 | 9.6 | nt | nt
CCCC1CCC2(CC1)CCC2OC(=S)NCc1cccc(OC)c1 (stereo not drawn) | -0.2 | -0.4 | -2.2 | -1.7 | nt | nt
COC(=O)C1CN(Cc2cn(CCC3OCCO3)nn2)CCS(=O)(=O)N1Cc1ccccc1 (stereo not drawn) | 4.5 | 17.2 | -3.0 | 2.2 | nt | nt
CCOC(=O)c1cnc(N)nc1-c1ccccc1 | 2.1 | 0.5 | -0.2 | 10.5 | nt | nt
O=C(NCc1ccncc1)C1CCC(=O)N(CCc2ccc(Cl)cc2)C1 (stereo not drawn) | 24.5* | 48.7* | 1.1 | 1.8 | 6.0 | 2.3
C=CCn1c(=O)c2c(nc3n2CCCN3Cc2ccccc2)n(C)c1=O | 15.2* | 25.0* | 6.5 | 14.3 | 5.3 | 2.1
O=c1nc2c(O)cccn2c2c1c(=O)[nH]c1ccccc12 | 23.4* | 42.8* | 13.1 | -21.1 | 25.1* | 25.8*
O=C(N/N=C/c1cccs1)c1ccccn1 | -0.4 | -4.7 | -7.5 | -9.8 | nt | nt
Cc1c(Nc2c3ccccc3nc3ccccc23)c(=O)n(-c2ccccc2)n1C | 24.4* | -2.4 | -4.0 | -14.4 | 0.6 | -5.4
C[C@H]1CN([C@@H](C)CO)C(=O)CCCn2nncc2CO[C@H]1CN(C)S(=O)(=O)c1ccc(-n2cccn2)cc1 | 16.3* | 1.4 | -1.3 | -2.9 | 2.6 | 2.7
O=C(CSc1nnc(-c2cccc(Cl)c2)n1Cc1ccco1)Nc1ccc2c(c1)OCO2 | -4.0 | -2.0 | -0.8 | 4.4 | nt | nt
Cc1ccc(C)c2[nH]c(=O)c(CN(CCN3CCOCC3)Cc3nnnn3CC3CCCO3)cc12 (stereo not drawn) | 17.7* | 2.7 | -0.8 | -10.9 | 5.7 | 0.7
C=CC[C@@H](CC(=O)NCCO)C(=O)N[C@H](C)COC(=O)[C@@H](CC=C)Cc1ccc(F)cc1 | 53.1* | -0.3 | 0.5 | 11.9 | 1.4 | 1.5
O=C(Nc1nc(-c2ccc(Cl)s2)cs1)c1ccccc1 | -0.2 | -1.6 | 2.3 | 1.3 | nt | nt
